Screening data from PubChem.
Many of the other results were omitted from the sample, so hits are more common in it than they were.
GSK3B inh = human GSK3beta kinase inhibitors, primary screen, biochemical, cell-free homogeneous, HTS. Glycogen synthase kinase-3 beta (Homo sapiens), P49841. GST-GSK3beta kinase, ADP-Glo luminescence, 60 min; active compounds read low. activity score (negative = inhibition), % at 10 µM. 0.038% of 300,000 active;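 active = more than half of replicate wells score below -50%, meaning over 50% inhibition versus plate controls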;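 note: 0% = median DMSO wells and -100% = median GW8510 positive control wells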
Target sequence (P49841 whole entry, looked up): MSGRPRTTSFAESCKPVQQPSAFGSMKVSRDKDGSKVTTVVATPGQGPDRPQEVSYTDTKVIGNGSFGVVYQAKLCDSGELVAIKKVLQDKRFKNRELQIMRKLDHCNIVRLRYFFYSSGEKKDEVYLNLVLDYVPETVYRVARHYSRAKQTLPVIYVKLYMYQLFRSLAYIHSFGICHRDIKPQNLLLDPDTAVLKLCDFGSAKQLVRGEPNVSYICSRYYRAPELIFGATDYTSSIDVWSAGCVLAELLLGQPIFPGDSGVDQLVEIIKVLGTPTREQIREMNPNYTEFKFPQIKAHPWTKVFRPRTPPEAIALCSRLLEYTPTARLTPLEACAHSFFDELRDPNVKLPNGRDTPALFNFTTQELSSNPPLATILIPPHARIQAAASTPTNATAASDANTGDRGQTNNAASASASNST
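Test system: GST-tagged human GSK3beta kinase, cell-free; evaluation: activity score scaled between in-plate DMSO and GW8510 controls; measured by: ADP-Glo luminescence; incubation: 60 min reaction, RT; benchmarks: DMSO and 20 µM GW8510; reagent: peptide substrate plus 25 µM ATP (final); medium: Tris/MgCl2 kinase buffer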
STK33 inh = inhibitors of purified STK33 kinase, primary screen, biochemical, ADP-Glo luminescence, homogeneous, cell-free | 0.073% of 320,000 active | inhibition, % at 10 µM | Serine/threonine-protein kinase 33 (Homo sapiens), Q9BYT3 | MBP phosphorylation;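 active = inhibition at or above 25%, using the most active replicate where run in duplicate; inactive = inhibition below 25%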
Dyrk1A ADPGlo = rat Dyrk1A kinase inhibitors, primary screen, biochemical, single point, plate reader; Dual specificity tyrosine-phosphorylation-regulated kinase 1A (Rattus norvegicus), Q63470; ADP-Glo luminescence, NFATc1 peptide; inhibition, % at 12.5 µM; 0.43% of 310,000 active; in the data active = inhibition above about 50%;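 note: plate controls were vehicle with enzyme for no effect and no enzyme for full effect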
GSK3A inh = blockers of GSK3A enzyme activity – biochemical, luminescence, cell-free homogeneous, HTS, primary screen; Glycogen synthase kinase-3 alpha (Homo sapiens), P49840; GSK-3 alpha kinase, ADP-Glo luminescence, 60 min; inhibition, % at 10 µM; 0.1% of 320,000 active;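 active = more than half of replicates show inhibition above 20%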;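 note: GST-tagged GSK-3 alpha with peptide substrate and 25 µM ATP; 0% = DMSO neutral wells and 100% = GW8510 positive control wells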
ADP-Glo artifact = ADP-Glo luciferase interference without Dyrk1A, dose response, artefact control for Dyrk1A inhibitor project, biochemical, luminescence, cherry-pick, set 02; AC50, µM (doses to about 12 µM), for the others: at the highest dose activity change, negative = inhibition; 1,300 tested, under 10 active; AID 588348, 2011; shares compounds with Dyrk1A ADPGlo; ADP-Glo luciferase artifact assay, no Dyrk1A;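 active = fitted half-maximal dose AC50 no more than ten times the top valid tested dose, with luminescence dropping as dose rises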
* hit, by the source's call.

For O=C1OCCC1=Cc1ccccc1 the results were Dyrk1A ADPGlo -1.
For N#Cc1c(=O)c2nc(NCCCO)ncc2n2c(=O)c3ccccc3[nH]c12 the results were GSK3B inh 4, STK33 inh 8, Dyrk1A ADPGlo 56*, GSK3A inh 1 and ADP-Glo artifact 9%.
`COc1ccc(O)c(-c2cc(-c3cccs3)[nH]n2)c1` gave GSK3B inh 2, STK33 inh 2, Dyrk1A ADPGlo 70*, GSK3A inh 1 and ADP-Glo artifact 8%.
`Cc1cccc(NC2=C/C(=N/S(=O)(=O)c3cccs3)c3ccccc3C2=O)c1` gave STK33 inh 1, Dyrk1A ADPGlo -2 and GSK3A inh 0.
`Cc1ccccc1C(=O)N1CCN(c2ccc(NC(=O)c3cccc(OC(C)C)c3)cc2)CC1` gave GSK3B inh 1, STK33 inh 0, Dyrk1A ADPGlo 60*, GSK3A inh -3 and ADP-Glo artifact 7%.
Screening CCCCn1c(N2CCC(Cc3ccccc3)CC2)nc2c1c(=O)[nH]c(=O)n2C returned GSK3B inh -1, STK33 inh 2, Dyrk1A ADPGlo 56*, GSK3A inh -1 and ADP-Glo artifact 7%.
`O=C(OCC(=O)N1CCN(c2ccccc2)CC1)c1ccccc1NCCO` gave GSK3B inh 0, STK33 inh -1, Dyrk1A ADPGlo 9 and GSK3A inh -3.
For CC(C)c1nnc(NC(=O)Cn2nc(-c3ccc4c(c3)OCCO4)ccc2=O)s1 the results were GSK3B inh 1, STK33 inh -2, Dyrk1A ADPGlo 58*, GSK3A inh -2 and ADP-Glo artifact 7%.
O=C1CN(C(=O)c2ccc(Cl)c(S(=O)(=O)N3CCc4ccccc43)c2)c2ccccc2N1 was read as GSK3B inh 0, STK33 inh -2, Dyrk1A ADPGlo 6 and GSK3A inh 0.
For Cc1ccc2[nH]c3c(Cl)ncnc3c2c1 the results were GSK3B inh 3, STK33 inh 3, Dyrk1A ADPGlo 17 and GSK3A inh -2.
For COc1ccc(-n2c(Cn3c(=O)sc4ccccc43)nnc2SCC(=O)N2CCOCC2)cc1 the results were STK33 inh 0, Dyrk1A ADPGlo 56*, GSK3A inh -2 and ADP-Glo artifact 7%.
Screening O=C1C(Cl)=C(N2CCC(C(=O)O)CC2)C(=O)c2ccccc21 returned GSK3B inh -2, STK33 inh 0, Dyrk1A ADPGlo 61*, GSK3A inh 10 and ADP-Glo artifact 11%.
`Cc1nc2ccc3[nH]snc3c2n1` gave GSK3B inh -11, STK33 inh 5, Dyrk1A ADPGlo 55*, GSK3A inh 15 and ADP-Glo artifact 7%.
O=C(/C=C/c1ccc(S(=O)(=O)N2CCOCC2)cc1)OCC(=O)c1ccc([N+](=O)[O-])cc1 was read as GSK3B inh -3, STK33 inh 0, Dyrk1A ADPGlo -3 and GSK3A inh -3.
For CN(C)C=NC1=NN(c2cccc(C(F)(F)F)c2)CC1 the results were GSK3B inh -1, STK33 inh -1 and Dyrk1A ADPGlo 5.
For O=C(O)/C=C/c1ccc(O)cc1 the results were GSK3B inh 3, STK33 inh 0, Dyrk1A ADPGlo 57*, GSK3A inh 2 and ADP-Glo artifact 9%.
For CCn1c2ccccc2c2nc3ccccc3nc21 the results were GSK3B inh 2, STK33 inh 3, Dyrk1A ADPGlo 1 and GSK3A inh 2.
Screening CCOC(=O)c1cnc2ccc(OCC)cc2c1N1CCN(C)CC1 returned GSK3B inh -19 and Dyrk1A ADPGlo 34.
Screening Oc1ccc2ccc3[nH]cnc3c2c1 returned GSK3B inh 3, STK33 inh 9, Dyrk1A ADPGlo 80*, GSK3A inh 3 and ADP-Glo artifact 11%.
For Cc1ccc(S(=O)(=O)N(C)C)cc1NC(=S)Nc1cccc2ccccc12 the results were GSK3B inh -1, STK33 inh -1, Dyrk1A ADPGlo 4 and GSK3A inh 3.
`CCCCCCCCCCCCCCCC[N+](C)(C)CCN(Cc1ccc(OC)cc1)c1ncccn1` gave STK33 inh 43*, Dyrk1A ADPGlo 63*, GSK3A inh 23 and ADP-Glo artifact 11%.
For COc1ccc(NC(=O)N(C)C[C@H]2Oc3c(NS(=O)(=O)c4cccs4)cccc3C(=O)N([C@@H](C)CO)C[C@@H]2C)cc1 the results were STK33 inh 0, Dyrk1A ADPGlo 55*, GSK3A inh 1 and ADP-Glo artifact 3%.
Oc1c(I)cc(Cl)c2cccnc12 was read as GSK3B inh 1, STK33 inh -1, Dyrk1A ADPGlo 12 and GSK3A inh -6.
For COC(=O)CSc1nc(N)c(C#N)c(C(C)C)c1C#N the results were GSK3B inh -1, STK33 inh 1, Dyrk1A ADPGlo 50*, GSK3A inh 1 and ADP-Glo artifact 9%.
For Cc1ccc(Nc2cc(C)c3c(O)cccc3n2)cc1C the results were GSK3B inh -3, STK33 inh 4, Dyrk1A ADPGlo 39 and GSK3A inh -1.
For CCC(C)[C@H]1CNCCN1CC1(c2ccccc2)CC1 (stereo partly drawn) the results were GSK3B inh -7, STK33 inh -2, Dyrk1A ADPGlo 9 and GSK3A inh 1.
COc1cc(C2C(=O)c3ccccc3C2=O)ccc1O was read as GSK3B inh 0, STK33 inh 20, Dyrk1A ADPGlo 69*, GSK3A inh 2 and ADP-Glo artifact 9%.
`c1coc(CNc2nc(-c3cccs3)cs2)c1` gave GSK3B inh 1, STK33 inh 4, Dyrk1A ADPGlo -9 and GSK3A inh 2.
Screening CN(C)c1ccc(C=c2c3ccccc3n3c2c2c([n+]3C)CCCC2)cc1 returned Dyrk1A ADPGlo 10.
CCN1CCN(Cc2ccc(NC(=O)c3ccc(C)c(NC(=O)c4csc(-c5ccncc5)n4)c3)cc2C(F)(F)F)CC1 was read as GSK3B inh -1, STK33 inh 5, Dyrk1A ADPGlo 68*, GSK3A inh 1 and ADP-Glo artifact 6%.
For Oc1ccc(-c2nccc(-c3cccs3)n2)cc1 the results were GSK3B inh 7, STK33 inh 7, Dyrk1A ADPGlo 61*, GSK3A inh 21 and ADP-Glo artifact 5%.
Screening COc1cccc(Nc2nc(-c3cccc(N4C(=O)c5ccccc5C4=O)c3)cs2)c1 returned GSK3B inh -1, STK33 inh -1, Dyrk1A ADPGlo 2 and GSK3A inh -2.
